# Reference: ChEMBL document CHEMBL1127840, “Conformational analysis of 5-lipoxygenase inhibitors: role of the substituents in chiral recognition and on the active conformations of the (methoxyalkyl)thiazole and methoxytetrahydropyran series” (J Med Chem, 1994)
# Key:
# [1] = target: T1, Polyunsaturated fatty acid 5-lipoxygenase (Homo sapiens, UniProt P09917); assay: Inhibition of 5-lipoxygenase from human whole blood; assay type: tissue-based
# T1 sequence (P09917 whole entry): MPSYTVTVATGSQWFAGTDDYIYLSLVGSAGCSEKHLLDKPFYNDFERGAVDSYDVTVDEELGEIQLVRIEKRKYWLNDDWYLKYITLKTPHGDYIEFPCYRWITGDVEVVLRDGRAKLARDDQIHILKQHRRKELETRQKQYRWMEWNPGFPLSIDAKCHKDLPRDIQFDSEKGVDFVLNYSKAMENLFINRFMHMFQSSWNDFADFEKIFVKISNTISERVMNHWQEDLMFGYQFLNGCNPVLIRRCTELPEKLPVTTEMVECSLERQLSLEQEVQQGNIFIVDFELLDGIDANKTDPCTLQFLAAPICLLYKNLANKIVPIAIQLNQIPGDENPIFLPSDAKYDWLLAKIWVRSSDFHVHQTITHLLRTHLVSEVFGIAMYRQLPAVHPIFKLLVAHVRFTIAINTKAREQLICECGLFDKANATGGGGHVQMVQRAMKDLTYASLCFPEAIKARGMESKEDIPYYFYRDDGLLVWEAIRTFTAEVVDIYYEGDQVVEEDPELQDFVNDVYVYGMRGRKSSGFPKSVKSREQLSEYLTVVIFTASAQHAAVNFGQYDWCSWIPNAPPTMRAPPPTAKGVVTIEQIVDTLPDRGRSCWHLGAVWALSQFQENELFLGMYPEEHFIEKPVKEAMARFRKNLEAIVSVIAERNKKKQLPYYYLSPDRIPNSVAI
# Method in brief: (§1)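 Eicosanoid generation measured to assess 5-LO inhibition. IC50 from iterative four-parameter curve fit. Data reported as mean ± SE with the number of determinations; where only two runs were made, both values are given.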
# [2] = target: T2, Polyunsaturated fatty acid 5-lipoxygenase (Mus musculus, UniProt P48999); assay: Inhibition of 5-lipoxygenase from mouse macrophage
# T2 sequence (P48999 whole entry): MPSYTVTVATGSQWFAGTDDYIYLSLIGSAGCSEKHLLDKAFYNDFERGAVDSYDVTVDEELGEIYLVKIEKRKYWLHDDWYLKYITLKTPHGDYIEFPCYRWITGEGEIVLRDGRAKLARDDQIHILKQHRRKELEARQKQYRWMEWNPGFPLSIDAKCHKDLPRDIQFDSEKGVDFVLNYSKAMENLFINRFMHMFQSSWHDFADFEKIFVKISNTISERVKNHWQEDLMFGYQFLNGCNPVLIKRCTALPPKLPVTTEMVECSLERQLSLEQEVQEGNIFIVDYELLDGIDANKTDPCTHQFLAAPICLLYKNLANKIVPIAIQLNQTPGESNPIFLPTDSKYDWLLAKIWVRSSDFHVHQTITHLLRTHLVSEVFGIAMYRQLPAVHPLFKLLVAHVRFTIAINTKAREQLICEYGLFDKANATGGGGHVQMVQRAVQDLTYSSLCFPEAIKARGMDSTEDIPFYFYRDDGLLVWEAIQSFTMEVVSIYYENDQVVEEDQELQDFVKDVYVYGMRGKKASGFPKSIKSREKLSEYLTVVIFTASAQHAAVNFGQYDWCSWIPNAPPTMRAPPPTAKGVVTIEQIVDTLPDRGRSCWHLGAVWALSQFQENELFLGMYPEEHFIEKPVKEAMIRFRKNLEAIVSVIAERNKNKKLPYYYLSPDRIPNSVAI
# Method in brief: (§2)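 Plasma-free cultures of murine peritoneal macrophages. Inhibition of LTC4 synthesis (5-LO product) measured, with PGE2 also monitored. IC50 from iterative four-parameter curve fit. Data reported as mean ± SE with the number of determinations; where only two runs were made, both values are given.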
# [3] = target: T1, Polyunsaturated fatty acid 5-lipoxygenase; assay: Inhibitory concentration against 5-lipoxygenase from human whole blood; assay type: tissue-based; method in brief: as §1
# [4] = target: T2, Polyunsaturated fatty acid 5-lipoxygenase; assay: Inhibitory concentration against 5-lipoxygenase from mouse macrophage; method in brief: as §2
smiles,measurement,setting,value
COC1(c2cc(F)cc(OCc3ccc4c(ccc(=O)n4C)c3)c2)CCOCC1 [ZD-2138],IC50,[1],27 nM
CC[C@](COC)(OC)c1cc(F)cc(OCc2ccc3c(ccc(=O)n3C)c2)c1,IC50,[2],45 nM
CC[C@@](COC)(OC)c1cc(F)cc(OCc2ccc3c(ccc(=O)n3C)c2)c1,IC50,[3],520 nM
same,IC50,[2],48 nM
"COC1(c2nccs2)CCc2ccc(OCc3ccc4ccccc4c3)cc21 (single isomer, unassigned; (-))",IC50,[4],1250 nM
